Measurements: the EternaBench riboswitch data

Test system: MS2 coat protein
Experiment: apparent Kd, MS2 coat protein; higher = weaker binding; RNA-MaP array; FMN 200 µM where present
In short: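 Apparent Kd: the median of filtered binding-curve fits from single clusters. Designs were transcribed on Illumina sequencing-chip clusters by stalled E. coli RNA polymerase and titrated with SNAP-549-labelled MS2 coat protein from 0.7 or 1.5 nM, doubling to 3 µM, in 100 mM Tris-HCl pH 7.5, 80 mM KCl, 4 mM MgCl2, BSA, DTT, yeast tRNA and Tween-20. Each series ran without and then with constant ligand, and green signal was normalised to red-channel RNA signal and control-cluster median Fmax.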

[1] = designed as: OFF switch for flavin mononucleotide, no ligand
[2] = ligand present: flavin mononucleotide, designed as: OFF switch for flavin mononucleotide
[3] = designed as: ON switch for flavin mononucleotide, no ligand
[4] = ligand present: flavin mononucleotide, designed as: ON switch for flavin mononucleotide

Sequence: UUCUUGGCAGGAUAUGCUUUUUUAGACAUGAGGAUCACCCAUGUGUUUAUUUUUUUUUUUGCAGAAGGGCCUUAAU
- apparent Kd [1]: 16.4 nM
- apparent Kd [2]: 19.5 nM

Sequence: UGUCAUAAACAGAAGGGUAGUUGGGUUAUACAUGAGGAUCACCCAUGUAUUACAGGAUAUGUGUAAAGUUAUUAUUAAAGUAAA
- apparent Kd [1]: 12.6 nM
- apparent Kd [2]: 13.8 nM

Sequence: GGACAUGAGGAUCACCCAUGUUCUCCAGAAGGCCGUACAUUUAAAAGUGGAUGGAUUAGUGUUGCGGAGGAUAUGGAGGUGCAA
- apparent Kd [3]: 77.1 nM
- apparent Kd [4]: 16.7 nM

Sequence: UGUCGGAGCAGAGGAUAUUACAUGAGGAUCACCCAUGUAUUAAAUGGAAGCUGGAAACAGCAAUGUAAGAAGGCUGCUCCGACA
- apparent Kd [1]: 59.2 nM
- apparent Kd [2]: 311 nM

Sequence: CCGAAUGUCACAGGAUAUGGUCCGGGCACGGGACCAGAAGGGUGAUCUCACAUGAGGAUCACCCAUGUGCAGGCGUUAGGCUGC
- apparent Kd [3]: 18.6 nM
- apparent Kd [4]: 86 nM

Sequence: UUGGACAGCUAGAGCUGUUAAGUACAUGAGGAUCACCCAUGUCAGGAUAUCCUUCCGCAAUGCGAGGAGAAGGGACAGGGUCCC
- apparent Kd [1]: 64.7 nM
- apparent Kd [2]: 149 nM

Sequence: GUCGUGUGAGGAUAUGGAUAGACGCAGUGACAGUAAGCGACCUAGAAGGCACAUGAGGAUCACCCAUGUAUGUG
- apparent Kd [1]: 45.5 nM
- apparent Kd [2]: 84.1 nM

Sequence: ACAUGAGGAUCACCCAUGUAGAAUGAAGAAGGUAGAUACUUGUGACUCACCCAUGUACAUAGGACUAAGGAUAUUCUAAUAAUU
- apparent Kd [3]: 26.3 nM
- apparent Kd [4]: 13 nM

Sequence: GAGUGGAGGAGAGGAUAUACAAUGAUAAUCACUGUAGAAGGUUCUAACAUGAGGAUCACCCAUGUAGGACUAUUCCUGAGAGUU
- apparent Kd [3]: 12.8 nM
- apparent Kd [4]: 10.3 nM

Sequence: GCACUGGCAGGAUAUACAUGAGGAUCACCCAUGUGACCCUUGAAGUACUCGCGUACUCGUAGAAGGGCCUGUGC
- apparent Kd [1]: 102 nM
- apparent Kd [2]: 520 nM

Sequence: AGCUGUGGCCGAGGAUAUCUAGCUUCAAUAACCGAAAUAUAAUCGGACAUGAGGAUCACCCAUGUAGAGAAGGCGGUCUCAGCA
- apparent Kd [1]: 29.6 nM
- apparent Kd [2]: 29.6 nM

Sequence: UGACUAAAUGAAGGAUAUCUAAGCAUAAACCUGAGAGAAGGUCAUUUUUACAUGAGGAUCACCCAUGUUGUGAUUAAUGGGUCA
- apparent Kd [1]: 88.7 nM
- apparent Kd [2]: 137 nM

Sequence: AUUAGCUCGUCAGGAUAUACGUCACUGCGUCAGCAGUGUGGUAAGAUCACAUGAGGAUCACCCAUGUAGAAGGGACGAGCUGAU
- apparent Kd [1]: 13 nM
- apparent Kd [2]: 289 nM

Sequence: UUGUUAUAUGUAGGAUAUGCAUAUUGUUGUUAUGCAGAAGGACAUGAGGAUCACCCAUGUAUAUUAUUGUUAUAUAUUGUAUAU
- apparent Kd [1]: 25.4 nM
- apparent Kd [2]: 34.6 nM

Sequence: AUUAAACAUGAGGAUCACCCAUGUCAACAAAGUCGAGGAUAUGGGCAAAUAAAAUAUGAACCAGAAGGCGAAUAAU
- apparent Kd [3]: 213 nM
- apparent Kd [4]: 38.2 nM

Sequence: AGUCGGAGCAGAGGAUAUAUACAUGAGGAUCACCCAUGUAAAGAUCAAAGCUGGAAACAGCAAGUAUAGAAGGCUGCUCCGACA
- apparent Kd [1]: 90.5 nM
- apparent Kd [2]: 271 nM

Sequence: AAAUUUAACGAAGGAUAUGGUUACAUGAGGAUCACCCAUGUGUGCCUUGUGAUGCUGAUUAAGUUCCAGAAGGUCGUAUACAUA
- apparent Kd [1]: 84.8 nM
- apparent Kd [2]: 234 nM

Sequence: AGAUGGUAUAUAGGAUAUCAUGUGCAAACAUGAGGAUCACCCAUGUAGAGACGUCAGUUUAAUAAUGAGAAGGAUAUACCAUCU
- apparent Kd [3]: 31.9 nM
- apparent Kd [4]: 14.4 nM

Sequence: UCGCUGCGAGGAUAUACAUGAGGAUCACCCAUGUGCGGGUCCGGGUCUUUGUCCAUUAGUAGAAGGCGCAGUGA
- apparent Kd [1]: 305 nM
- apparent Kd [2]: 82.7 nM

Sequence: AUGGACGCAGGAUAUACAUGAGGAUCACCCAUGUUAGGGUUGUGAGUAGGAAGGGAAGGUAGAAGGGCGAGAGU
- apparent Kd [1]: 120 nM
- apparent Kd [2]: 141 nM

Sequence: GUAAGUACGAGAGGAUAUUGACAUGAGGAUCACCCAUGUAUUUGGGAGUGUUCACUGAAUUCUUACGAGAAGGCUUGUACAUAC
- apparent Kd [1]: 221 nM
- apparent Kd [2]: 220 nM

Sequence: CCAUGGUGGGCAGGAUAUCGUCCAGCUUGCAGACGAGAAGGGCUUAAACAUGAGGAUCACCCAUGUGAAAAGCGGGUUGUCCAA
- apparent Kd [1]: 26.5 nM
- apparent Kd [2]: 131 nM

Sequence: AGAUAACACCAGAAGGACAUGAGGAUCACCCAUGUAGGAUAUGGGCAUCACUCGAGAAAGAAACAACCAAAAGGACACGCGGUC
- apparent Kd [3]: 51 nM
- apparent Kd [4]: 8.36 nM
